# Test results published in ChEMBL document CHEMBL4732073, “1-BENZYLSPIRO[PIPERIDINE-4,1'-PYRIDO[3,4-b]indole] 'co-potentiators' for minimal function CFTR mutants” (Eur J Med Chem, 2021).
# Active and inactive are the calls of the source. The calls are words filed in the database; no cut-off is given here.
# Test system: Cystic fibrosis transmembrane conductance regulator (Homo sapiens), P13569 [N1303K]
# Test: (§1) Potentiation of CFTR N1303K mutant (unknown origin) expressed in rat FRT cells assessed as increase in VX-770-stimulated chloride current in presence of forskolin by short circuit method
# Assay type: cell-based
# Conditions: not given
# In short: (§2)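 FRT cells stably expressing the mutant CFTR, corrected with 3 μM VX-661 for 18–24 hours, then grown on permeable supports. Short-circuit current at 37 °C in HCO3-buffered solutions with a chloride gradient. Basolateral membrane permeabilized with 250 μg/ml amphotericin B. Additions: 20 μM forskolin, 5 μM VX-770, test compound at a range of concentrations, then 10 μM CFTRinh-172. Concentration dependence n=3, mean ± S.E.M.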
# Cystic fibrosis transmembrane conductance regulator (Homo sapiens), P13569 [N1303K], sequence (P13569 whole entry N1303K): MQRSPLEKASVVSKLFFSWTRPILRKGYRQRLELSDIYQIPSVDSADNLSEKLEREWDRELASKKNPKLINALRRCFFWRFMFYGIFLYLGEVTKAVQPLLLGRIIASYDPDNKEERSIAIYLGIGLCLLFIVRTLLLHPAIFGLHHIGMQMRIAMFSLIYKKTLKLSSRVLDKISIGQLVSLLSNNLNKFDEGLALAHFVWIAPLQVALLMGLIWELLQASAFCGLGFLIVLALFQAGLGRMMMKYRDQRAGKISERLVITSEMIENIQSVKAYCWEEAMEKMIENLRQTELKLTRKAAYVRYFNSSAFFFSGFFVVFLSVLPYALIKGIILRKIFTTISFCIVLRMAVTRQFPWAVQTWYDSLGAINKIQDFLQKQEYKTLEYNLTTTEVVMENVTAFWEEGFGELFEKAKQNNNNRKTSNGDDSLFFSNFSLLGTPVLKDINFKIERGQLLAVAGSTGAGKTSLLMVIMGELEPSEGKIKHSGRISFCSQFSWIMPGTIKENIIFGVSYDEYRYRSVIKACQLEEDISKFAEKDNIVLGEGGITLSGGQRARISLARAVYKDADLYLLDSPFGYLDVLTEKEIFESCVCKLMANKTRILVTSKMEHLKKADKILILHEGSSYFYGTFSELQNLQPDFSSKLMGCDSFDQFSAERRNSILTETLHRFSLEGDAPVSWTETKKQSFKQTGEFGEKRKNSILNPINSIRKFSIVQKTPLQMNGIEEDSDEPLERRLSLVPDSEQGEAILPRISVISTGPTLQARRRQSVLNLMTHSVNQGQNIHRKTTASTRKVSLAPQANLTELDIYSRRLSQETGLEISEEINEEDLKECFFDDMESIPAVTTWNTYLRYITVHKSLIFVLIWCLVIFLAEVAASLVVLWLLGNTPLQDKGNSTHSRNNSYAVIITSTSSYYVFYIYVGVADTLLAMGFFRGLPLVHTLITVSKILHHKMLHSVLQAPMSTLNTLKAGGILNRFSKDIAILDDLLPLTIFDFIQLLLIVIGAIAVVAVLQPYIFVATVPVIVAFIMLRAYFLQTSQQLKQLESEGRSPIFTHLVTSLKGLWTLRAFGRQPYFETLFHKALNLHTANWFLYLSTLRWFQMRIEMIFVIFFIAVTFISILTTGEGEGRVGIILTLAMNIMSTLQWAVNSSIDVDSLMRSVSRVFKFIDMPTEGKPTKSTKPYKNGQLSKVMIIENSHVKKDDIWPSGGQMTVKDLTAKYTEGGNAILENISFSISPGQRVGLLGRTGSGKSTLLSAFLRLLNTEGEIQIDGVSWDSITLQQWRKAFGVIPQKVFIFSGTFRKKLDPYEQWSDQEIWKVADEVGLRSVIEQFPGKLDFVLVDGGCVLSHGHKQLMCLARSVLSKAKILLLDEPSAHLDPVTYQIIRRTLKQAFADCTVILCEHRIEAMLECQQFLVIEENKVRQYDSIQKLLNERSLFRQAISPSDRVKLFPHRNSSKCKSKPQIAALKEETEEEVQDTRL
row,Activity,SMILES
1,inactive,COc1ccc2[nH]c3c(c2c1)CCNC31CCNCC1
2,inactive,COc1ccc2[nH]c3c(c2c1)CCN[C@@]31CCN2Cc3ccccc3C[C@H]2C1 (racemic)
3,inactive,COc1ccc2[nH]c3c(c2c1)CCNC31CCN(Cc2ccc(C(C)(C)C)cc2)CC1
4,inactive,COc1ccc2c(c1)c1c(n2C)C2(CCN(Cc3ccc(F)cc3F)CC2)NCC1
5,inactive,COc1ccc2[nH]c3c(c2c1)CCNC31CCN(Cc2ccc(F)cc2F)C1 (configuration not stated)
6,inactive,COc1ccc2[nH]cc(CCNC3CCN(Cc4ccccc4)CC3)c2c1
7,inactive,COc1ccc2[nH]c3c(c2c1)CCNC31CCCN(Cc2ccc(F)cc2F)C1 (configuration not stated)

# Molecular target: Cystic fibrosis transmembrane conductance regulator (Homo sapiens, UniProt P13569, N1303K)
# Sequence (P13569 whole entry N1303K): as above
# Test: as §1
# Assay type: cell-based
# Conditions: not given
# In short: as §2
row,EC50 [µM],SMILES
1,4.5,COc1ccc2[nH]c3c(c2c1)CCNC31CCN(Cc2c(F)ccc(Cl)c2F)CC1
2,11.1,COc1ccc2[nH]c3c(c2c1)CCNC31CCN(Cc2cc(F)cc(F)c2)CC1
3,5.9,COc1ccc2[nH]c3c(c2c1)CCNC31CCN(Cc2ccc([N+](=O)[O-])cc2F)CC1
4,16.4,COc1ccc2[nH]c3c(c2c1)CCNC31CCN(Cc2ccco2)CC1
5,20,COc1ccc2[nH]c3c(c2c1)CCNC31CCCN(Cc2ccc(F)cc2F)CC1 (configuration not stated)
6,8.2,Fc1ccc(CN2CCC3(CC2)NCCc2c3[nH]c3ccccc23)c(F)c1
7,1.6,COc1ccc2[nH]c3c(c2c1)CCNC31CCN(Cc2ccc(Br)cc2F)CC1
8,13.6,COc1ccc2[nH]c3c(c2c1)CCNC31CCN(Cc2cccc(F)c2F)CC1
9,1.8,COc1ccc2[nH]c3c(c2c1)CCNC31CCN(Cc2ccc(Br)c(F)c2)CC1
10,12.6,COc1ccc2[nH]c3c(c2c1)CCNC31CCN(Cc2ccccc2)CC1
11,17,COc1ccc2[nH]c3c(c2c1)CCNC31CCN(Cc2cccnc2)CC1
12,1.8,COc1ccc2[nH]c3c(c2c1)CCNC31CCN(Cc2ccc(Cl)cc2Cl)CC1
13,11.5,COc1ccc2[nH]c3c(c2c1)CCNC31CCN(Cc2ccccn2)CC1
14,11.1,COc1ccc2[nH]c3c(c2c1)CCNC31CCN(Cc2cc(F)ccc2F)CC1
15,11,COc1ccc2[nH]c3c(c2c1)CCNC31CCN(Cc2ccc(F)c(F)c2)CC1
16,7.1,COc1ccc2[nH]c3c(c2c1)CCNC31CCN(Cc2cc(Cl)ccc2[N+](=O)[O-])CC1
17,21,Fc1ccc(CN2CCC3(CC2)NCCc2c3[nH]c3ccc(Br)cc23)c(F)c1
18,2,COc1ccc2[nH]c3c(c2c1)CCNC31CCN(Cc2ccc(F)cc2F)CC1
19,20,COc1ccc2[nH]c3c(c2c1)CCNC31CCN(C(C)c2ccccc2)CC1 (configuration not stated)
20,2.2,COc1ccc2[nH]c3c(c2c1)CCNC31CCN(Cc2ccccc2Cl)CC1
21,2.5,COc1ccc2[nH]c3c(c2c1)CCNC31CCN(Cc2cc(F)cc(Cl)c2)CC1

# Test system: Cystic fibrosis transmembrane conductance regulator (Homo sapiens), P13569 [R347P]
# Sequence (P13569 whole entry R347P): as the sequence (P13569 whole entry N1303K) above, with R347P, K1303N counted along it
# Test: Potentiation of CFTR R347P mutant (unknown origin) expressed in rat FRT cells assessed as effect on VX-770-stimulated chloride current in presence of forskolin by short circuit method
# Assay type: cell-based
# Conditions: not given
# In short: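 R347P-CFTR FRT cells, corrected with 3 μM VX-661 for 18–24 h. Short-circuit current at 37 °C in HCO3-buffered solutions with a chloride gradient. Basolateral membrane permeabilized with 250 μg/ml amphotericin B. Sequential additions: 20 μM forskolin, 5 μM VX-770, 20 μM test compound, then 10 μM CFTRinh-172.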
row,Activity,SMILES
1,inactive,COc1ccc2[nH]c3c(c2c1)CCNC31CCN(Cc2cc(F)c(F)cc2F)CC1

# Test system: 16HBE14o-
# Test: Potentiation of CFTR I1234del mutant (unknown origin) expressed in human 16HBE14o- cells assessed as increase in VX-770-stimulated chloride current in presence of forskolin by short circuit method
# Assay type: cell-based
# Conditions: filed as activator
# In short: (§3)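 Gene-edited 16HBE14o- cells grown on permeable supports; short-circuit current at 37 °C with a chloride gradient in Hepes-buffered solutions. Sequential additions: 20 μM forskolin, 5 μM VX-770, 10 μM test compound, then 10 μM CFTRinh-172. Change in current (ΔIsc) reported as mean ± S.E.M., n = 3.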
row,SMILES,Activity
1,COc1ccc2[nH]c3c(c2c1)CCNC31CCN(Cc2cc(F)c(F)cc2F)CC1,Active

# Test system: Cystic fibrosis transmembrane conductance regulator (Homo sapiens), P13569 [N1303K]
# Test: Potentiation of CFTR N1303K mutant (unknown origin) expressed in human 16HBE14o- cells assessed as increase in VX-770-stimulated chloride current in presence of forskolin by short circuit method
# Assay type: cell-based
# Conditions: filed as activator
# In short: as §3
row,Activity,SMILES
1,Active,COc1ccc2[nH]c3c(c2c1)CCNC31CCN(Cc2cc(F)c(F)cc2F)CC1

# Test system: not listed separately
# Test: Potentiation of CFTR I1234del mutant (unknown origin) expressed in rat FRT cells assessed as increase in VX-770-stimulated chloride current in presence of forskolin by short circuit method
# Assay type: cell-based
# Conditions: Homo sapiens
# In short: as §2
row,EC50 [µM],SMILES
1,0.7,COc1ccc2[nH]c3c(c2c1)CCNC31CCN(Cc2cc(F)c(F)cc2F)CC1
